# Active and inactive are the calls of the source. The rule behind the calls is not given here.
# Assays:
# Mus musculus [1] = experiment: Antiepileptic activity in ip dosed Swiss albino mouse assessed as protection against scPTZ-induced seizures after 0.5 hrs; assay type: functional; conditions: read-out: MED
# Method in brief: (§1)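 Male Swiss albino mice (18–25 g), compounds given ip at 30, 100 and 300 mg/kg. Seizures induced by maximal electroshock (MES) or subcutaneous pentylenetetrazole (scPTZ). Protection scored at 0.5 and 4.0 h after dosing.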
# Mus musculus [2] = experiment: Antiepileptic activity in ip dosed Swiss albino mouse assessed as protection against scPTZ-induced seizures after 4 hrs; assay type: functional; conditions: read-out: MED; method in brief: as §1
# Mus musculus [3] = experiment: Neurotoxicity against ip dosed Swiss albino mouse after 4 hrs by rotarod test; assay type: toxicity, organism-based; conditions: in vivo
# Method in brief: (§2)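 Acute neurotoxicity tested by rotorod in male Swiss albino mice (18–25 g) given 30, 100 or 300 mg/kg ip. Read at 0.5 and 4.0 h post-dose. Result is the minimal dose causing toxicity in half or more of the animals; a dash means none up to 300 mg/kg.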
# Rattus norvegicus [4] = experiment: Antiepileptic activity in Wistar rat assessed as protection against scSTY-induced seizures at 300 mg/kg, ip measured after 0.5 hrs; assay type: functional, organism-based; set-up: dose 300 mg/kg
# Method in brief: (§3)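 Male Wistar rats (100–150 g), compounds given ip at 30, 100 and 300 mg/kg. Seizures induced by subcutaneous strychnine (scSTY). Activity read 0.5 and 4.0 h after dosing. Reported as the minimal dose active in at least half of the animals; a dash means no activity at 300 mg/kg.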
# Mus musculus [5] = experiment: Antiepileptic activity in ip dosed Swiss albino mouse assessed as protection against maximal-electric shock-induced seizures after 0.5 hrs; assay type: functional; conditions: read-out: MED; method in brief: as §1
# Mus musculus [6] = experiment: Neurotoxicity against ip dosed Swiss albino mouse after 0.5 hrs by rotarod test; assay type: toxicity, organism-based; conditions: in vivo; method in brief: as §2
# Rattus norvegicus [7] = experiment: Antiepileptic activity in Wistar rat assessed as protection against scSTY-induced seizures at 300 mg/kg, ip measured after 4 hrs; assay type: functional, organism-based; set-up: dose 300 mg/kg; method in brief: as §3
# Mus musculus [8] = experiment: Antiepileptic activity in ip dosed Swiss albino mouse assessed as protection against maximal-electric shock-induced seizures after 4 hrs; assay type: functional; conditions: read-out: MED; method in brief: as §1
# Rattus norvegicus [9] = experiment: Neurotoxicity in Wistar rat at 30 mg/kg, po measured at 2 hrs by rotarod test; assay type: toxicity, organism-based; set-up: dose 30 mg/kg, route oral; conditions: in vivo
# Method in brief: (§4)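 Neurotoxicity assessed in Wistar rats (100–150 g) after a 30 mg/kg oral dose, read at 0.25, 0.5, 1, 2 and 4 h.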
# Rattus norvegicus [10] = experiment: Antiepileptic activity in Wistar rat assessed as GABA level in midbrain per 100 mg at 100 mg/kg ip after 2 hrs (reference value: 35.42 +/- 2.14 ug); assay type: functional; conditions: route intraperitoneal
# Rattus norvegicus [11] = experiment: Neurotoxicity in Wistar rat at 30 mg/kg, po measured at 0.25 hrs by rotarod test; assay type: toxicity, organism-based; set-up: dose 30 mg/kg, route oral; conditions: in vivo; method in brief: as §4
# Rattus norvegicus [12] = experiment: Neurotoxicity in Wistar rat at 30 mg/kg, po measured at 1 hr by rotarod test; assay type: toxicity, organism-based; set-up: dose 30 mg/kg, route oral; conditions: in vivo; method in brief: as §4
# Rattus norvegicus [13] = experiment: Antiepileptic activity in Wistar rat assessed as GABA level in cerebellum per 100 mg at 100 mg/kg ip after 2 hrs (reference value: 23.48+/- 2.48 ug); assay type: functional; conditions: route intraperitoneal
# Rattus norvegicus [14] = experiment: Antiepileptic activity in Wistar rat assessed as protection against maximal electric shock-induced seizures at 30 mg/kg, po measured at 4 hrs; assay type: functional
# Method in brief: (§5)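 Single oral dose of 30 mg/kg in Wistar rats (100–150 g), tested by MES challenge at 0.25, 0.5, 1, 2 and 4 h.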
# Rattus norvegicus [15] = experiment: Antiepileptic activity in Wistar rat assessed as protection against maximal electric shock-induced seizures at 30 mg/kg, po measured at 0.5 hrs; assay type: functional; method in brief: as §5
# Rattus norvegicus [16] = experiment: Neurotoxicity in Wistar rat at 30 mg/kg, po measured at 4 hrs by rotarod test; assay type: toxicity, organism-based; set-up: dose 30 mg/kg, route oral; conditions: in vivo; method in brief: as §4
# Mus musculus [17] = experiment: Neurotoxicity against Swiss albino mouse by rotarod test at 300 mg/kg, ip after 4 hrs; assay type: toxicity, organism-based; set-up: dose 300 mg/kg, route intraperitoneal; conditions: in vivo; method in brief: as §2
# Rattus norvegicus [18] = experiment: Antiepileptic activity in Wistar rat assessed as GABA level in medulla oblangata per 100 mg at 100 mg/kg ip after 2 hrs (reference value: 31.86 +/- 4.65 ug); assay type: functional, Medulla oblongata; conditions: route intraperitoneal
# Rattus norvegicus [19] = experiment: Antiepileptic activity in Wistar rat assessed as protection against maximal electric shock-induced seizures at 30 mg/kg, po measured at 2 hrs; assay type: functional; method in brief: as §5
# Rattus norvegicus [20] = experiment: Neurotoxicity in Wistar rat at 30 mg/kg, po measured at 0.5 hrs by rotarod test; assay type: toxicity, organism-based; set-up: dose 30 mg/kg, route oral; conditions: in vivo; method in brief: as §4
# Rattus norvegicus [21] = experiment: Antiepileptic activity in Wistar rat assessed as protection against maximal electric shock-induced seizures at 30 mg/kg, po measured at 0.25 hrs; assay type: functional; method in brief: as §5
# Rattus norvegicus [22] = experiment: Antiepileptic activity in Wistar rat assessed as protection against maximal electric shock-induced seizures at 30 mg/kg, po measured at 1 hr; assay type: functional; method in brief: as §5
# Rattus norvegicus [23] = experiment: Antiepileptic activity in ip dosed Wistar rat assessed as protection against scSTY-induced seizures after 4 hrs; assay type: functional; conditions: read-out: MED; method in brief: as §3
# Mus musculus [24] = experiment: Neurotoxicity against Swiss albino mouse by rotarod test at 300 mg/kg, ip after 0.5 hrs; assay type: toxicity, organism-based; set-up: dose 300 mg/kg, route intraperitoneal; conditions: in vivo; method in brief: as §2
# Mus musculus [25] = experiment: Antiepileptic activity in Swiss albino mouse assessed as protection against scPTZ-induced seizures at 300 mg/kg, ip measured after 0.5 hrs; assay type: functional, organism-based; set-up: dose 300 mg/kg; method in brief: as §1
# Rattus norvegicus [26] = experiment: Antiepileptic activity in ip dosed Wistar rat assessed as protection against scSTY-induced seizures after 0.5 hrs; assay type: functional; conditions: read-out: MED
# Method in brief: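 Subcutaneous strychnine seizure test in Wistar rats (male, 100–150 g), compounds given ip at 30, 100 and 300 mg/kg. Protection read 0.5 and 4.0 h after dosing.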
# Mus musculus [27] = experiment: Antiepileptic activity in Swiss albino mouse assessed as protection against maximal-electric shock-induced seizures at 300 mg/kg, ip measured after 4 hrs; assay type: functional, organism-based; set-up: dose 300 mg/kg; method in brief: as §1
# Mus musculus [28] = experiment: Antiepileptic activity in Swiss albino mouse assessed as protection against scPTZ-induced seizures at 300 mg/kg, ip measured after 4 hrs; assay type: functional, organism-based; set-up: dose 300 mg/kg; method in brief: as §1
# Rattus norvegicus [29] = experiment: Antiepileptic activity in Wistar rat assessed as GABA level in cerebellum per 100 mg at 30 mg/kg ip after 2 hrs (reference value: 23.48+/- 2.48 ug); assay type: functional; conditions: route intraperitoneal
# Rattus norvegicus [30] = experiment: Antiepileptic activity in Wistar rat assessed as GABA level in midbrain per 100 mg at 30 mg/kg ip after 2 hrs (reference value: 35.42 +/- 2.14 ug); assay type: functional; conditions: route intraperitoneal
# Rattus norvegicus [31] = experiment: Antiepileptic activity in Wistar rat assessed as GABA level in medulla oblangata per 100 mg at 30 mg/kg ip after 2 hrs (reference value: 31.86 +/- 4.65 ug); assay type: functional, Medulla oblongata; conditions: route intraperitoneal
# Mus musculus [32] = experiment: Antiepileptic activity in Swiss albino mouse assessed as protection against maximal-electric shock-induced seizures at 300 mg/kg, ip measured after 0.5 hrs; assay type: functional, organism-based; set-up: dose 300 mg/kg; method in brief: as §1
SMILES,minimal effective dose (Mus musculus [1]) [mg/kg],minimal effective dose (Mus musculus [2]) [mg/kg],Activity (Rattus norvegicus [4]),minimal effective dose (Mus musculus [5]) [mg/kg],minimal effective dose (Mus musculus [8]) [mg/kg],Activity (Rattus norvegicus [9]),Activity (Rattus norvegicus [10]) [µg],Activity (Rattus norvegicus [11]),Activity (Rattus norvegicus [12]),Activity (Rattus norvegicus [13]) [µg],Activity (Rattus norvegicus [14]),Activity (Rattus norvegicus [15]) [%],Activity (Rattus norvegicus [16]),Activity (Mus musculus [17]),Activity (Rattus norvegicus [18]) [µg],Activity (Rattus norvegicus [19]) [%],Activity (Rattus norvegicus [20]),Activity (Rattus norvegicus [21]) [%],Activity (Rattus norvegicus [22]) [%],Activity (Mus musculus [24]),further results
NC(=O)N1c2ccccc2C=Cc2ccccc21 [CARBAMAZEPINE],100,300,inactive,30,100,–,–,–,–,–,–,–,–,–,–,–,–,–,–,–,MTC (Mus musculus [3]): 300 mg/kg; MTC (Mus musculus [6]): 100 mg/kg; Activity (Rattus norvegicus [7]): inactive
C=C(C)[C@@H]1CC=C(C)/C(=N/NC(=O)Nc2nnc(-c3ccc([N+](=O)[O-])cc3)o2)C1,100,300,inactive,100,300,Non-toxic,66.6,Non-toxic,Non-toxic,28.64,50%,25,Non-toxic,Non-toxic,48.59,50,Non-toxic,75,25,Non-toxic,minimal effective dose (Rattus norvegicus [23]): 300 mg/kg
CC(C)=CC/C=C(/C)C/C=N/NC(=O)Nc1nnc(-c2ccc([N+](=O)[O-])cc2)o1,–,300,inactive,100,300,Non-toxic,62.56,Non-toxic,Non-toxic,32.04,50%,0,Non-toxic,Non-toxic,36.72,25,Non-toxic,50,25,Non-toxic,Activity (Mus musculus [25]): inactive; minimal effective dose (Rattus norvegicus [23]): 300 mg/kg
CCCC(CCC)C(=O)[O-].[Na+] [VALPROATE SODIUM],300,–,–,300,–,–,–,–,–,–,–,–,–,Non-toxic,–,–,–,–,–,Non-toxic,minimal effective dose (Rattus norvegicus [26]): 300 mg/kg; Activity (Mus musculus [27]): inactive; Activity (Rattus norvegicus [7]): inactive; Activity (Mus musculus [28]): inactive
CN1C(=O)CC(=O)N(c2ccccc2)c2cc(Cl)ccc21 [CLOBAZAM],–,–,–,–,–,–,–,–,–,–,–,–,–,–,–,–,–,–,–,–,Activity (Rattus norvegicus [29]): 35.44 µg; Activity (Rattus norvegicus [30]): 69.51 µg; Activity (Rattus norvegicus [31]): 47.53 µg
C=C(C)[C@@H]1CC=C(C)/C(=N/NC(=O)Nc2nnc(-c3ccc(O)cc3)o2)C1,–,300,inactive,100,300,0%,47.42,Non-toxic,Non-toxic,30.64,50%,0,Non-toxic,Non-toxic,43.48,0,Non-toxic,25,25,Non-toxic,Activity (Mus musculus [25]): inactive; minimal effective dose (Rattus norvegicus [23]): 300 mg/kg
C=C(C)[C@@H]1CC=C(C)/C(=N/NC(=O)Nc2nnc(-c3ccc(F)cc3)o2)C1,–,300,inactive,100,300,Non-toxic,43.56,Non-toxic,0%,28.42,inactive,25,Non-toxic,Non-toxic,42.4,25,Non-toxic,25,0,Non-toxic,Activity (Mus musculus [25]): inactive; minimal effective dose (Rattus norvegicus [23]): 300 mg/kg
CCC1(C)CC(=O)NC1=O (stereo unspecified) [ETHOSUXIMIDE],100,300,–,–,–,–,–,–,–,–,–,–,–,Non-toxic,–,–,–,–,–,Non-toxic,minimal effective dose (Rattus norvegicus [26]): 300 mg/kg; Activity (Mus musculus [27]): inactive; Activity (Rattus norvegicus [7]): inactive; Activity (Mus musculus [32]): inactive

# From ChEMBL document CHEMBL2321839, “Novel limonene and citral based 2,5-disubstituted-1,3,4-oxadiazoles: a natural product coupled approach to semicarbazones for antiepileptic activity” (Bioorg Med Chem Lett, 2013)
